# High-throughput results: PubChem BioAssay, several laboratories
# KLK5 inh = blocks human kallikrein 5 protease activity | Q9Y337 | recombinant hK5, fluorogenic AMC substrate cleavage | inhibition, % at 5 µM | 210,000 compounds, 0.59% hits | AID 873;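 active = inhibition of 40% or more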;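 also: 0% = enzyme controls without compound and 100% = no-enzyme blanks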
# Target sequence (Q9Y337 67-293 limits assumed): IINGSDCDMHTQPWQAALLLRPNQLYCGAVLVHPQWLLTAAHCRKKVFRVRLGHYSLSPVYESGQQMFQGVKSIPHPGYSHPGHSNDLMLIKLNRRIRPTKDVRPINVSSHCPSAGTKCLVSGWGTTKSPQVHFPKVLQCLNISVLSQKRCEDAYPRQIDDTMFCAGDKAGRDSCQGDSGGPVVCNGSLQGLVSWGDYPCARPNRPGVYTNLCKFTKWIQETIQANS
# AHR act = human AHR activation. AHR-responsive luciferase reporter cells, luminescence. activation, % at 5 µM. P35869. AID 2796. 320,000 compounds, 2.5% hits; in the data active = activation above about 47%;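 also: 0% = vehicle wells and 100% = reference agonist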
# STAT3 activator = STAT3 signaling activation | U3A cells, IL-6 STAT3-luciferase reporter, luminescence; 100% = signal with IL-6 EC80 alone | activation (% of control), % at 5.6 µM | 190,000 compounds, 0.91% hits | AID 871;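 active = activation above the screen-wide mean of compound activation plus 3 SD, cut at about 130% in these data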;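 also: 0% = background luminescence of wells with medium and substrate only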
#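 Material: human STAT1-deficient U3A cells with stable STAT3-luciferase reporter / Probe or stimulus: IL-6 stimulus at 33 ng/mL final / Schedule: 1 h compound pre-exposure, 6 h IL-6 stimulation, 37 °C / Technique: luminescence / Read-out basis: percent of IL-6-only median luminescence / Control set: IL-6-only high control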
# FXIIa inh 1536 = factor XIIa (human) inhibition. purified FXIIa, Boc-QGR-AMC fluorogenic substrate, 2 h. P00748. 220,000 compounds, 0.3% hits. inhibition, % at 5 µM; in the data active = inhibition above about 40%;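 also: 0% = enzyme with no compound and 100% = blank without enzyme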
# FXIa inh 1536 = inhibitors of human coagulation factor XIa | P03951 | purified FXIa, Boc-Glu-Ala-Arg-AMC fluorogenic substrate | inhibition, % at 5 µM | 220,000 compounds, 0.14% hits | AID 798;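 active = inhibition of at least 40%; inactive = inhibition below 40%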;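 also: fluorescence of freed AMC excited at 355 nm; 0% = enzyme without compound and 100% = no enzyme blank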
# Thrombin inh = blocks human thrombin protease activity; P00734; alpha-thrombin, Boc-VPR-AMC fluorogenic substrate cleavage; inhibition, % at 5 µM; 220,000 compounds, 0.26% hits; AID 1046;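 active = inhibition at or above 40%; inactive = inhibition below 40%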;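 also: 0% = enzyme with no compound and 100% = wells without enzyme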
#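 signal = AMC fluorescence, 355/460 nm | material = human alpha-thrombin enzyme | control set = enzyme without compound as high, wells lacking enzyme as low | times = reaction at room temperature | read-out basis = percent inhibition scaled between no-compound controls and no-enzyme blanks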
# AHR act cf = confirmation of human aryl hydrocarbon receptor activators | shares compounds with AHR act | human cells, AHR-responsive luciferase reporter, luminescence | activation, % at 9 µM | 2,300 compounds, 87% hits | AID 2845; in the data active = activation above about 49%;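 also: HepG2 hepatoma cells carrying a DRE-driven firefly luciferase reporter; 0% = vehicle wells and 100% = reference agonist wells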
# PXR act counter = activates human PXR in AHR activator counter-screen | shares compounds with AHR act | cell-based PXR reporter, luciferase luminescence | activation, % at 11.6 µM | 2,300 compounds, 88% hits | AID 434939; in the data active = activation above about 11%;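 also: human hepatoma DPX-2 cells expressing full-length human PXR; 0% = DMSO and 100% = reference agonist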
# * hit, by the source's call; / = no result shown. In the library only some 3.5% were active in any assay of this set; here they are far more common.
SMILES,KLK5 inh,AHR act,STAT3 activator,FXIIa inh 1536,FXIa inh 1536,Thrombin inh,AHR act cf,PXR act counter
CC1S/C(=C(\C#N)C(N)=O)N(c2ccc(F)cc2)C1=O (stereo unspecified),4,97*,110,14,2,-1,122*,15*
CCOC(=O)c1c(C)[nH]c(C)c1C(=O)CSc1nc2ccccc2n1CCC#N,-5,99*,101,8,-9,-8,5,79*
S=c1[nH]nc(-c2cc(-c3ccccc3)n[nH]2)n1/N=C/c1cccs1,3,132*,/,0,2,-7,128*,39*
Cn1c(=O)c(-c2ccccc2)nn2c3ccccc3nc12,-2,110*,118,6,2,-5,131*,19*
c1ccc(-c2nc(NCc3ccco3)c3oc4ccccc4c3n2)cc1,3,88*,112,20,17,3,105*,35*
Fc1ccccc1/C=N/Nc1ncnc2ccccc12,-6,31,84,9,4,-7,/,/
CCCC(=O)Nc1nc(C)c(-c2csc(Nc3ccccc3OC)n2)s1,/,79*,102,-2,-3,-5,101*,34*
COc1ccccc1-c1noc(-c2cccs2)n1,-20,86*,119,15,5,3,144*,17*
CC(=O)C1=C(C)NC(SCc2ccc(C#N)cc2)=C(C#N)C1c1ccco1 (stereo unspecified),-21,-1,93,8,7,-2,/,/
CCn1c(C)c(C(C)=O)c(N2CCN(c3ccc(OC)cc3)CC2)nc1=S,-10,86*,99,6,-6,-1,38,26*
COc1ccc(N2C(=O)N(Cc3cccc(F)c3)c3ccccc3S2(=O)=O)cc1,18,/,99,31,30,11,/,/
CN1C(=O)[C@H]2[C@@H](/C=C/c3ccccc3)N3C(=O)CN(Cc4ccccn4)C(=O)[C@@]3(C)[C@H]2C1=O,/,1,/,/,/,/,/,/
Cc1nc(NC(=O)C2CC2)sc1C(=O)Nc1ccc(Br)cc1,/,103*,/,/,/,/,104*,33*
COc1ccc(S(=O)(=O)Nc2ccc(-c3ccc4nncn4n3)cc2)c(OC)c1,/,-1,/,/,/,/,/,/
Cc1cc(C)n(-c2nc3c(c(=O)[nH]c(=O)n3C)n2CC(O)c2ccccc2)n1 (stereo unspecified),-12,80*,98,5,3,-2,78*,45*
Cc1cc2cc3c(cc2nc1SCC(=O)N1c2ccccc2CC1C)OCO3 (stereo unspecified),-10,35,98,18,10,1,/,/
Cc1cc(NCCCn2ccnc2)n2c(nc3ccccc32)c1C#N,-42,104*,102,-9,-15,-6,79*,16*
Brc1cccc(-c2nnc(-c3ccccc3)o2)c1,0,121*,110,17,6,3,134*,28*
COc1ccc(CCNC(=O)COC(=O)CCC(=O)c2ccc(F)cc2)cc1OC,1,1,104,9,-1,0,/,/
C=CCN1C(=O)S/C(=C\c2ccc(N3CCOCC3)cc2C)C1=O,12,-1,97,23,12,8,/,/
CCc1nc(Nc2ccccc2F)c2oc3ccccc3c2n1,/,94*,/,/,/,/,95*,42*
C/C(=N/Nc1nc(-c2ccc(Cl)cc2)cs1)c1cccs1,2,104*,101,13,2,-2,132*,17*
Cc1cc(C)nc(SCC(=O)N/N=C/c2cc(C)n(-c3ccccc3C)c2C)n1,-6,11,102,12,18,2,/,/
O=C(C1=C[C@@H](c2ccc(C(F)(F)F)cc2)C[C@@H](OCc2ccc(CO)cc2)O1)N1CCN(Cc2ccccc2)CC1,5,2,/,14,3,1,/,/
O=C(Nc1ccccc1)c1cc([N+](=O)[O-])ccc1NCc1cccnc1,2,83*,100,11,4,2,104*,41*
SMILES,KLK5 inh,AHR act,STAT3 activator,FXIIa inh 1536,FXIa inh 1536,Thrombin inh,AHR act cf,PXR act counter
C=CCCC(=O)Nc1nc(C)c(-c2csc(Nc3cccc(OC)c3)n2)s1,-5,301*,94,14,8,7,100*,14*
O=C(Nc1ccccc1C(=O)O)c1cc(S(=O)(=O)N2CCCCC2)c(Cl)cc1Cl,/,4,/,/,/,/,/,/
O=C(N/N=C\c1ccc2c(c1)OCO2)c1cncc(Br)c1,/,104*,/,/,/,/,80*,10*
Cc1ccc(NC(=O)c2ccc3nc[nH]c3c2)nc1,/,39,/,/,/,/,/,/
COc1cccc(-c2nc(CS(=O)(=O)CC(=O)NC3CC3)c(C)o2)c1,/,3,/,/,/,/,/,/
Cc1cc(NC(=O)CSc2nc3c([nH]c4ccccc43)c(=O)n2-c2ccccc2F)no1,/,90*,/,/,/,/,70*,164*
O=C(CNc1ccccc1)N/N=C/c1ccc2c(c1)OCCO2,-3,9,105,3,-8,-7,/,/
COc1cccc(C2=NC(C)(C)NC(c3ccccc3O)C2)c1 (stereo unspecified),-19,82*,131,16,3,2,44,52*
N=C1S/C(=C\c2ccco2)C(=O)N1c1nccs1,-1,112*,104,11,2,3,111*,10*
COc1ccc(-c2ccccc2)cc1NC(=O)c1cccs1,/,31,/,/,/,/,/,/
C/C=C/C(=O)OCC(=O)Nc1cc(-c2cc(C)c(C)cc2C)nn1-c1ccccc1,0,105*,109,5,-3,-9,90*,85*
Cn1ncc(Br)c1C(=O)Nc1ccc(F)cc1F,-4,85*,85,11,6,1,80*,17*
Cc1ccc(C(=O)Cn2cnc3ccccc3c2=O)cc1,-7,8,107,5,0,2,/,/
CN1CCN(C(=S)NC(=O)c2ccccc2Cl)CC1,/,-1,/,/,/,/,/,/
Cc1ccc(NC(=O)c2cc(-c3ccc4c(c3)OCO4)on2)cc1C,/,-3,/,/,/,/,/,/
CC(C)(C)c1cc[n+](/C(C(=S)Nc2ccccc2F)=C(/[O-])c2ccc3c(c2)OCCO3)cc1,15,8,112,12,17,2,/,/
CCOC(=O)C1=CC[C@@H](c2cc(OC)c(OC)c(OC)c2)N(S(=O)(=O)c2ccc(C)cc2)[C@H]1C(=O)OCC,/,-1,/,/,/,/,/,/
Cc1ccc2nc(-c3cccc(NC(=O)c4ccco4)c3)[nH]c2c1,-4,91*,93,17,17,-13,92*,16*
CSCC[C@H](NC(=O)[C@H](Cc1ccccc1)n1c(=O)[nH]c2ccccc2c1=O)C(=O)N1CCC[C@H]1C(=O)O,/,1,/,/,/,/,/,/
COc1ccccc1-c1nc(-c2ccccn2)no1,-3,113*,42,9,-3,-5,118*,6
N#Cc1ccccc1COc1cccc2c1CCCC2O (stereo unspecified),/,8,/,/,/,/,/,/
CC(=O)Oc1ccccc1/C=C/c1ccc2ccccc2[n+]1C,/,111*,/,/,/,/,21,14*
